Laboratory results reported in ChEMBL document CHEMBL3994579, “Synthesis and antibacterial activity of novel 3-O-descladinosylazithromycin derivatives” (2017).
Values after ≈ are worked out from the molar mass of the structure shown.

What was measured:
Type in all cases: functional
[1] = system: Pseudomonas aeruginosa; assay: Antibacterial activity against penicillin-susceptible Pseudomonas aeruginosa ATCC 27853 by broth microdilution method
Procedure, shortened: (§1)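 MICs were determined in vitro by broth microdilution following the NCCL-recommended method. Azithromycin and clarithromycin were run alongside as reference antibiotics on the same strain panel.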

[2] = system: Bacillus subtilis; assay: Antibacterial activity against erythromycin/penicillin-susceptible Bacillus subtilis ATCC 9372 by broth microdilution method; procedure, shortened: as §1
[3] = system: Streptococcus pneumoniae; assay: Antibacterial activity against erythromycin-resistant Streptococcus pneumoniae A22072 expressing mefA gene by broth microdilution method
Procedure, shortened: (§2)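 Broth microdilution per NCCL recommendation, read as minimal inhibitory concentration, run alongside azithromycin and clarithromycin references. Strains: S. pneumoniae B1 (erythromycin-resistant, ermB), A22072 (erythromycin-resistant, mefA), AB11 (erythromycin-resistant, erm and mef); S. aureus ATCC29213 ([…]); S. epidermidis clinical isolate (penicillin-resistant, not characterized).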

[4] = system: Escherichia coli; assay: Antibacterial activity against penicillin-susceptible Escherichia coli ATCC 25922 by broth microdilution method; procedure, shortened: as §1
[5] = system: Staphylococcus epidermidis; assay: Antibacterial activity against penicillin-resistant Staphylococcus epidermidis clinical isolate by broth microdilution method; procedure, shortened: as §2
[6] = system: Staphylococcus aureus; assay: Antibacterial activity against erythromycin-susceptible Staphylococcus aureus ATCC 25923 by broth microdilution method; procedure, shortened: as §1
[7] = system: Streptococcus pyogenes; assay: Antibacterial activity against erythromycin-susceptible Streptococcus pyogenes clinical isolate by broth microdilution method; procedure, shortened: as §1
[8] = system: Streptococcus pneumoniae; assay: Antibacterial activity against erythromycin-resistant Streptococcus pneumoniae AB11 expressing ermB/mefA genes by broth microdilution method; procedure, shortened: as §2
[9] = system: Streptococcus pneumoniae; assay: Antibacterial activity against erythromycin-resistant Streptococcus pneumoniae B1 expressing ermB gene by broth microdilution method; procedure, shortened: as §2
[10] = system: Staphylococcus aureus; assay: Antibacterial activity against […] Staphylococcus aureus ATCC 29213 by broth microdilution method; procedure, shortened: as §2
[11] = system: Streptococcus pyogenes; assay: Antibacterial activity against erythromycin-resistant Streptococcus pyogenes R1 clinical isolate by broth microdilution method

| SMILES | MIC [1] [µg/mL] | MIC [2] [µg/mL] | MIC [3] [µg/mL] | MIC [4] [µg/mL] | MIC [5] [µg/mL] | MIC [6] [µg/mL] | MIC [7] [µg/mL] | MIC [8] [µg/mL] | MIC [9] [µg/mL] | MIC [10] [µg/mL] | MIC [11] [µg/mL] |
| --- | --- | --- | --- | --- | --- | --- | --- | --- | --- | --- | --- |
| CC[C@H]1OC(=O)[C@H](C)[C@@H](O)[C@H](C)[C@@H](O[C@@H]2O[C@H](C)C[C@H](N(C)C)[C@H]2OC(=O)Nc2ccccc2)[C@](C)(O)C[C@@H](C)CN(C)[C@H](C)[C@H]2OC(=O)O[C@@]21C | 32 (≈ 43.5 µM) | 32 (≈ 43.5 µM) | 8 (≈ 10.9 µM) | 64 (≈ 87 µM) | 32 (≈ 43.5 µM) | 32 (≈ 43.5 µM) | 0.5 (≈ 0.679 µM) | 8 (≈ 10.9 µM) | 128 (≈ 174 µM) | 128 (≈ 174 µM) | 128 (≈ 174 µM) |
| CC[C@H]1OC(=O)[C@H](C)[C@@H](O[C@H]2C[C@@](C)(OC)[C@@H](O)[C@H](C)O2)[C@H](C)[C@@H](O[C@@H]2O[C@H](C)C[C@H](N(C)C)[C@H]2O)[C@](C)(O)C[C@@H](C)CN(C)[C@H](C)[C@@H](O)[C@]1(C)O [AZITHROMYCIN] | 32 (≈ 42.7 µM) | 1 (≈ 1.34 µM) | 4 (≈ 5.34 µM) | 64 (≈ 85.4 µM) | 0.25 (≈ 0.334 µM) | 0.25 (≈ 0.334 µM) | 0.03 (≈ 0.0401 µM) | 256 (≈ 342 µM) | 256 (≈ 342 µM) | 4 (≈ 5.34 µM) | 256 (≈ 342 µM) |
| CC[C@H]1OC(=O)[C@H](C)[C@@H](OC(=O)Nc2cccc(C)c2)[C@H](C)[C@@H](O[C@@H]2O[C@H](C)C[C@H](N(C)C)[C@H]2O)[C@](C)(O)C[C@@H](C)CN(C)[C@H](C)[C@@H](OC(=O)NCc2ccc(C)cc2)[C@]1(C)O | 64 (≈ 73.5 µM) | 8 (≈ 9.18 µM) | 32 (≈ 36.7 µM) | 64 (≈ 73.5 µM) | 4 (≈ 4.59 µM) | 8 (≈ 9.18 µM) | 4 (≈ 4.59 µM) | 16 (≈ 18.4 µM) | 64 (≈ 73.5 µM) | 128 (≈ 147 µM) | 32 (≈ 36.7 µM) |
| CC[C@H]1OC(=O)[C@H](C)[C@@H](O)[C@H](C)[C@@H](O[C@@H]2O[C@H](C)C[C@H](N(C)C)[C@H]2OC(=O)Nc2ccc(F)cc2)[C@](C)(O)C[C@@H](C)CN(C)[C@H](C)[C@H]2OC(=O)O[C@@]21C | 128 (≈ 170 µM) | 64 (≈ 84.9 µM) | 4 (≈ 5.31 µM) | 128 (≈ 170 µM) | 64 (≈ 84.9 µM) | 16 (≈ 21.2 µM) | 1 (≈ 1.33 µM) | 8 (≈ 10.6 µM) | 64 (≈ 84.9 µM) | 128 (≈ 170 µM) | 64 (≈ 84.9 µM) |
| CC[C@H]1OC(=O)[C@H](C)[C@@H](OC(=O)Nc2ccccc2)[C@H](C)[C@@H](O[C@@H]2O[C@H](C)C[C@H](N(C)C)[C@H]2OC(C)=O)[C@](C)(O)C[C@@H](C)CN(C)[C@H](C)[C@H]2OC(=O)O[C@@]21C | 64 (≈ 82.3 µM) | 32 (≈ 41.1 µM) | 4 (≈ 5.14 µM) | 32 (≈ 41.1 µM) | 16 (≈ 20.6 µM) | 32 (≈ 41.1 µM) | 0.25 (≈ 0.321 µM) | 64 (≈ 82.3 µM) | 128 (≈ 165 µM) | 128 (≈ 165 µM) | 128 (≈ 165 µM) |
| CCCCc1ccc(NC(=O)O[C@H]2[C@H](O[C@@H]3[C@@H](C)[C@H](O)[C@@H](C)C(=O)O[C@H](CC)[C@@]4(C)OC(=O)O[C@@H]4[C@@H](C)N(C)C[C@H](C)C[C@@]3(C)O)O[C@H](C)C[C@@H]2N(C)C)cc1 | 128 (≈ 162 µM) | 128 (≈ 162 µM) | 64 (≈ 80.8 µM) | 128 (≈ 162 µM) | 64 (≈ 80.8 µM) | 32 (≈ 40.4 µM) | 8 (≈ 10.1 µM) | 32 (≈ 40.4 µM) | 256 (≈ 323 µM) | 128 (≈ 162 µM) | 64 (≈ 80.8 µM) |
| CC[C@H]1OC(=O)[C@H](C)[C@@H](O)[C@H](C)[C@@H](O[C@@H]2O[C@H](C)C[C@H](N(C)C)[C@H]2OC(=O)Nc2cccc(OC)c2)[C@](C)(O)C[C@@H](C)CN(C)[C@H](C)[C@H]2OC(=O)O[C@@]21C | 64 (≈ 83.6 µM) | 128 (≈ 167 µM) | 16 (≈ 20.9 µM) | 64 (≈ 83.6 µM) | 64 (≈ 83.6 µM) | 32 (≈ 41.8 µM) | 2 (≈ 2.61 µM) | 32 (≈ 41.8 µM) | 128 (≈ 167 µM) | 128 (≈ 167 µM) | 128 (≈ 167 µM) |
| CCCCCCNC(=O)O[C@@H]1[C@@H](C)N(C)C[C@H](C)C[C@@](C)(O)[C@H](O[C@@H]2O[C@H](C)C[C@H](N(C)C)[C@H]2O)[C@@H](C)[C@H](OC(=O)Nc2ccccc2)[C@@H](C)C(=O)O[C@H](CC)[C@@]1(C)O | 64 (≈ 76.5 µM) | 4 (≈ 4.78 µM) | – | 64 (≈ 76.5 µM) | – | 16 (≈ 19.1 µM) | 1 (≈ 1.19 µM) | – | – | – | – |
| CC[C@H]1OC(=O)[C@H](C)[C@@H](O)[C@H](C)[C@@H](O[C@@H]2O[C@H](C)C[C@H](N(C)C)[C@H]2OC(=O)Nc2ccccc2C)[C@](C)(O)C[C@@H](C)CN(C)[C@H](C)[C@H]2OC(=O)O[C@@]21C | 64 (≈ 85.3 µM) | 4 (≈ 5.33 µM) | 2 (≈ 2.67 µM) | 64 (≈ 85.3 µM) | 16 (≈ 21.3 µM) | 4 (≈ 5.33 µM) | 0.5 (≈ 0.667 µM) | 4 (≈ 5.33 µM) | 64 (≈ 85.3 µM) | 32 (≈ 42.7 µM) | 64 (≈ 85.3 µM) |
